Key:
[1] = Pharmacokinetics in plasma; assay type: in vivo; details: ICR mice, single 10.0 mg/kg iv
[2] = Biodistribution in major organs; assay type: in vivo; details: ICR mice, single 10.0 mg/kg iv
SGC-7901 cells = assay: Cytotoxicity assay; assay type: cell-based, Human; details: SGC-7901, MTT, n=3
Outline: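 SGC-7901 cells were grown in RPMI-1640 with 10% FBS, 1% penicillin and 1% streptomycin at 37°C, 5% CO2. Log-phase cells were seeded in triplicate at 1.0×10^4 cells/well overnight. Free drug or liposomal test formulations (1.0–100.0 µg/mL drug) were added for 24, 48 or 72 h. MTT (5.0 mg/mL stock) was added for 4 h, then DMSO, and OD read at 490 nm. IC50 was derived from viability.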

Structure (SMILES): O=C1[O][Pt]2([NH][C@@H]3CCCC[C@H]3[NH]2)[O]C1=O (relative stereo) [OXA, (1R-trans)-(1,2-cyclohexanediamine-N,N’)[oxalic acid (2-)-O,O’] platinum]
- last time at which OXA was detectable in plasma (undetectable after) [1]: 8 h
- plasma concentration of OXA ([1]; 0.08 h): 28590 ± 920 ng/mL
- plasma concentration of OXA ([1]; 0.17 h): 25030 ± 320 ng/mL
- plasma concentration of OXA ([1]; 0.50 h): 4490 ± 350 ng/mL
- plasma concentration of OXA ([1]; 1 h): 3200 ± 100 ng/mL
- plasma concentration of OXA ([1]; 2 h): 2860 ± 240 ng/mL
- plasma concentration of OXA ([1]; 4 h): 1990 ± 120 ng/mL
- plasma concentration of OXA ([1]; 6 h): 1500 ± 700 ng/mL
- plasma concentration of OXA ([1]; 8 h): 640 ± 110 ng/mL
- CL ([1]; plasma, n=3): 5.53 ± 1.5 mL/min/kg
- CLz ([1]; plasma, n=3): 5.85 ± 0.217 mL/min/kg
- K10 ([1]; plasma, n=3): 1.319 ± 0.250 h⁻¹
- K12 ([1]; plasma, n=3): 5.632 ± 0.360 h⁻¹
- K21 ([1]; plasma, n=3): 0.828 ± 0.070 h⁻¹
- MRT(0-t) ([1]; plasma, n=3): 2.535 ± 0.520 H
- MRT(0-∞) ([1]; plasma, n=3): 4.319 ± 0.130 H
- T1/2z ([1]; plasma, n=3): 4.995 ± 0.360 H
- Tmax ([1]; plasma, n=3): 0.250 ± 0.015 H
- t1/2α ([1]; plasma, n=3): 0.215 ± 0.077 H
- t1/2β (elimination half-life) ([1]; plasma, n=3): 3.214 ± 0.420 H
- OXA concentration in heart ([2]; 0.5 h): 8.59 ± 0.06 µg/g
- OXA concentration in kidneys ([2]; 0.5 h): 8.73 ± 0.45 µg/g
- OXA concentration in liver ([2]; 0.5 h): 14.00 ± 0.30 µg/g
- OXA concentration in lungs ([2]; 0.5 h): 4.60 ± 0.13 µg/g
- OXA concentration in spleen ([2]; 0.5 h): 14.27 ± 0.44 µg/g
- OXA concentration in heart ([2]; 1 h): 10.27 ± 0.44 µg/g
- OXA concentration in kidneys ([2]; 1 h): 4.02 ± 0.61 µg/g
- OXA concentration in liver ([2]; 1 h): 12.49 ± 0.56 µg/g
- OXA concentration in lungs ([2]; 1 h): 3.70 ± 0.22 µg/g
- OXA concentration in spleen ([2]; 1 h): 13.40 ± 0.80 µg/g
- OXA concentration in heart ([2]; 2 h): 6.79 ± 0.40 µg/g
- OXA concentration in kidneys ([2]; 2 h): 2.85 ± 0.27 µg/g
- OXA concentration in liver ([2]; 2 h): 12.50 ± 0.58 µg/g
- OXA concentration in lungs ([2]; 2 h): 4.35 ± 0.63 µg/g
- OXA concentration in spleen ([2]; 2 h): 13.21 ± 0.22 µg/g
- OXA concentration in heart ([2]; 4 h): 5.55 ± 0.45 µg/g
- OXA concentration in kidneys ([2]; 4 h): 2.36 ± 0.70 µg/g
- OXA concentration in liver ([2]; 4 h): 10.91 ± 1.56 µg/g
- OXA concentration in lungs ([2]; 4 h): 4.98 ± 0.18 µg/g
- OXA concentration in spleen ([2]; 4 h): 10.35 ± 1.53 µg/g
- OXA concentration in heart ([2]; 6 h): 4.22 ± 0.14 µg/g
- OXA concentration in kidneys ([2]; 6 h): 2.84 ± 0.25 µg/g
- OXA concentration in liver ([2]; 6 h): 8.87 ± 0.40 µg/g
- OXA concentration in lungs ([2]; 6 h): 4.54 ± 0.90 µg/g
- OXA concentration in spleen ([2]; 6 h): 10.56 ± 0.56 µg/g
- OXA concentration in heart ([2]; 8 h): 3.26 ± 0.34 µg/g
- OXA concentration in kidneys ([2]; 8 h): 2.65 ± 0.12 µg/g
- OXA concentration in liver ([2]; 8 h): 7.06 ± 0.44 µg/g
- OXA concentration in lungs ([2]; 8 h): 3.94 ± 0.12 µg/g
- OXA concentration in spleen ([2]; 8 h): 4.81 ± 0.33 µg/g
- AUC(0-t), heart ([2]; n=3): 48.080 ± 1.690 µg·h/g
- AUC(0-t), kidneys ([2]; n=3): 27.380 ± 1.870 µg·h/g
- AUC(0-t), liver ([2]; n=3): 87.870 ± 1.360 µg·h/g
- AUC(0-t), lungs ([2]; n=3): 34.130 ± 1.960 µg·h/g
- AUC(0-t), spleen ([2]; n=3): 118.170 ± 4.560 µg·h/g
- AUC(0-∞), heart ([2]; n=3): 68.591 ± 5.210 µg·h/g
- AUC(0-∞), kidneys ([2]; n=3): 69.442 ± 5.640 µg·h/g
- AUC(0-∞), liver ([2]; n=3): 161.538 ± 3.960 µg·h/g
- AUC(0-∞), lungs ([2]; n=3): 106.955 ± 9.140 µg·h/g
- AUC(0-∞), spleen ([2]; n=3): 128.580 ± 9.360 µg·h/g
- MRT, heart ([2]; n=3): 5.574 ± 0.980 h
- MRT, kidneys ([2]; n=3): 16.594 ± 2.220 h
- MRT, liver ([2]; n=3): 9.330 ± 1.020 h
- MRT, lungs ([2]; n=3): 17.707 ± 1.990 h
- MRT, spleen ([2]; n=3): 5.990 ± 0.230 h
- IC50 (SGC-7901 cells; 48 h): 15.87 ± 0.27 µg/mL
- IC50 (SGC-7901 cells; 72 h): 14.17 ± 0.14 µg/mL

From paper PMC8712509 (International Journal of Nanomedicine, 2021)
